Laboratory results reported in ChEMBL document CHEMBL4689842, “EUbOPEN Chemogenomics Library wave 1” (2021).

System: HEK-293T
Test: Multiplex assay against HEK293T;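 for Population Tubulin-Different-Phenotype (%): share of the cells with healthy nuclei that show this phenotype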
Type: toxicity, cell-based
Conditions: human
Method in brief: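 Compound was added to live cells that had been stained at seeding with Hoechst33342, BioTracker Green Microtubule Cytoskeleton Dye, MitoTracker Red and Annexin V Alexa Fluor 680, and imaging followed on a CQ1 microscope at 37°C and 5% CO2. CellPathfinder machine-learning gating divided cells into Hoechst high-intensity objects or normal cells, normal cells into healthy, pyknosed or fragmented nuclei, and pyknosed cells into mitotic or apoptotic. Tubulin, mitochondrial-mass and membrane-permeability phenotypes are per cents of healthy-nucleus cells.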

[1] = 12 h, 1 µM, compound concentration 1 uM, replicate 1
[2] = 12 h, 1 µM, compound concentration 1 uM, replicate 2
[3] = 12 h, 10 µM, compound concentration 10 uM, replicate 1
[4] = 12 h, 10 µM, compound concentration 10 uM, replicate 2
[5] = 24 h, 1 µM, compound concentration 1 uM, replicate 1
[6] = 24 h, 1 µM, compound concentration 1 uM, replicate 2
[7] = 24 h, 10 µM, compound concentration 10 uM, replicate 1
[8] = 24 h, 10 µM, compound concentration 10 uM, replicate 2
[9] = 48 h, 1 µM, compound concentration 1 uM, replicate 1
[10] = 48 h, 1 µM, compound concentration 1 uM, replicate 2
[11] = 48 h, 10 µM, compound concentration 10 uM, replicate 1
[12] = 48 h, 10 µM, compound concentration 10 uM, replicate 2

CNC(=O)Nc1ccc(-c2nc(N3CC4CCC(C3)O4)c3cnn(C4CCC5(CC4)OCCO5)c3n2)cc1
Population Apoptotic (%) [1]: 55% | Population Fragmented Nuclei (%) [1]: 24% | Population Healthy Nuclei (%) [1]: 6% | Population Hoechst High Intensity Objects (%) [1]: 20% | Population Membrane Permeable-Phenotype (%) [1]: 0% | Population Mitochondria Different-Phenotype (%) [1]: 75% | Population Mitotic Cells (%) [1]: 44% | Population Normal (%) [1]: 79% | Population Pyknosed Nuclei (%) [1]: 68% | Population Tubulin-Different-Phenotype (%) [1]: 50% | Total Cell Count [1]: 149 | Population Apoptotic (%) [2]: 23% | Population Fragmented Nuclei (%) [2]: 9% | Population Healthy Nuclei (%) [2]: 26% | Population Hoechst High Intensity Objects (%) [2]: 10% | Population Membrane Permeable-Phenotype (%) [2]: 8% | Population Mitochondria Different-Phenotype (%) [2]: 32% | Population Mitotic Cells (%) [2]: 76% | Population Normal (%) [2]: 89% | Population Pyknosed Nuclei (%) [2]: 64% | Population Tubulin-Different-Phenotype (%) [2]: 24% | Total Cell Count [2]: 155 | Population Apoptotic (%) [3]: 76% | Population Fragmented Nuclei (%) [3]: 18% | Population Healthy Nuclei (%) [3]: 7% | Population Hoechst High Intensity Objects (%) [3]: 26% | Population Membrane Permeable-Phenotype (%) [3]: 11% | Population Mitochondria Different-Phenotype (%) [3]: 88% | Population Mitotic Cells (%) [3]: 23% | Population Normal (%) [3]: 73% | Population Pyknosed Nuclei (%) [3]: 73% | Population Tubulin-Different-Phenotype (%) [3]: 88% | Total Cell Count [3]: 167 | Population Apoptotic (%) [4]: 56% | Population Fragmented Nuclei (%) [4]: 8% | Population Healthy Nuclei (%) [4]: 8% | Population Hoechst High Intensity Objects (%) [4]: 7% | Population Membrane Permeable-Phenotype (%) [4]: 6% | Population Mitochondria Different-Phenotype (%) [4]: 100% | Population Mitotic Cells (%) [4]: 43% | Population Normal (%) [4]: 92% | Population Pyknosed Nuclei (%) [4]: 82% | Population Tubulin-Different-Phenotype (%) [4]: 100% | Total Cell Count [4]: 182 | Population Apoptotic (%) [5]: 68% | Population Fragmented Nuclei (%) [5]: 32% | Population Healthy Nuclei (%) [5]: 5% | Population Hoechst High Intensity Objects (%) [5]: 29% | Population Membrane Permeable-Phenotype (%) [5]: 16% | Population Mitochondria Different-Phenotype (%) [5]: 66% | Population Mitotic Cells (%) [5]: 31% | Population Normal (%) [5]: 70% | Population Pyknosed Nuclei (%) [5]: 61% | Population Tubulin-Different-Phenotype (%) [5]: 16% | Total Cell Count [5]: 151 | Population Apoptotic (%) [6]: 21% | Population Fragmented Nuclei (%) [6]: 12% | Population Healthy Nuclei (%) [6]: 34% | Population Hoechst High Intensity Objects (%) [6]: 10% | Population Membrane Permeable-Phenotype (%) [6]: 8% | Population Mitochondria Different-Phenotype (%) [6]: 35% | Population Mitotic Cells (%) [6]: 78% | Population Normal (%) [6]: 89% | Population Pyknosed Nuclei (%) [6]: 53% | Population Tubulin-Different-Phenotype (%) [6]: 20% | Total Cell Count [6]: 158 | Population Apoptotic (%) [7]: 81% | Population Fragmented Nuclei (%) [7]: 23% | Population Healthy Nuclei (%) [7]: 3% | Population Hoechst High Intensity Objects (%) [7]: 27% | Population Membrane Permeable-Phenotype (%) [7]: 25% | Population Mitochondria Different-Phenotype (%) [7]: 75% | Population Mitotic Cells (%) [7]: 18% | Population Normal (%) [7]: 72% | Population Pyknosed Nuclei (%) [7]: 73% | Population Tubulin-Different-Phenotype (%) [7]: 75% | Total Cell Count [7]: 165 | Population Apoptotic (%) [8]: 68% | Population Fragmented Nuclei (%) [8]: 10% | Population Healthy Nuclei (%) [8]: 17% | Population Hoechst High Intensity Objects (%) [8]: 11% | Population Membrane Permeable-Phenotype (%) [8]: 17% | Population Mitochondria Different-Phenotype (%) [8]: 85% | Population Mitotic Cells (%) [8]: 31% | Population Normal (%) [8]: 88% | Population Pyknosed Nuclei (%) [8]: 72% | Population Tubulin-Different-Phenotype (%) [8]: 96% | Total Cell Count [8]: 182 | Population Apoptotic (%) [9]: 62% | Population Fragmented Nuclei (%) [9]: 46% | Population Healthy Nuclei (%) [9]: 3% | Population Hoechst High Intensity Objects (%) [9]: 33% | Population Membrane Permeable-Phenotype (%) [9]: 0% | Population Mitochondria Different-Phenotype (%) [9]: 66% | Population Mitotic Cells (%) [9]: 37% | Population Normal (%) [9]: 66% | Population Pyknosed Nuclei (%) [9]: 50% | Population Tubulin-Different-Phenotype (%) [9]: 33% | Total Cell Count [9]: 144 | Population Apoptotic (%) [10]: 34% | Population Fragmented Nuclei (%) [10]: 13% | Population Healthy Nuclei (%) [10]: 46% | Population Hoechst High Intensity Objects (%) [10]: 11% | Population Membrane Permeable-Phenotype (%) [10]: 1% | Population Mitochondria Different-Phenotype (%) [10]: 50% | Population Mitotic Cells (%) [10]: 65% | Population Normal (%) [10]: 88% | Population Pyknosed Nuclei (%) [10]: 40% | Population Tubulin-Different-Phenotype (%) [10]: 61% | Total Cell Count [10]: 138 | Population Apoptotic (%) [11]: 84% | Population Fragmented Nuclei (%) [11]: 35% | Population Healthy Nuclei (%) [11]: 8% | Population Hoechst High Intensity Objects (%) [11]: 23% | Population Membrane Permeable-Phenotype (%) [11]: 11% | Population Mitochondria Different-Phenotype (%) [11]: 100% | Population Mitotic Cells (%) [11]: 15% | Population Normal (%) [11]: 76% | Population Pyknosed Nuclei (%) [11]: 56% | Population Tubulin-Different-Phenotype (%) [11]: 100% | Total Cell Count [11]: 146 | Population Apoptotic (%) [12]: 65% | Population Fragmented Nuclei (%) [12]: 8% | Population Healthy Nuclei (%) [12]: 40% | Population Hoechst High Intensity Objects (%) [12]: 8% | Population Membrane Permeable-Phenotype (%) [12]: 1% | Population Mitochondria Different-Phenotype (%) [12]: 83% | Population Mitotic Cells (%) [12]: 34% | Population Normal (%) [12]: 91% | Population Pyknosed Nuclei (%) [12]: 51% | Population Tubulin-Different-Phenotype (%) [12]: 90% | Total Cell Count [12]: 181
